Experimental data as given in article PMC10099993 (Clinical Pharmacology in Drug Development, 2022).
Where “and” joins values, the source holds several entries; their conditions need not be identical. Equal values may be shown once. Read-outs that look alike come from different tables or passages of the source.

Tests used:
[1] = Mass balance study, single oral dose of [14C]-pexidartinib 400 mg; type: in vivo, human; conditions: for Percent of Radioactive Dose, feces: pooled feces
Procedure, shortened: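 Eight healthy men, 19–55 y, BMI 19–32 kg/m2. Single oral 400 mg (150 μCi) 14C suspension with ~50 mL water after ≥8 h fast, fasting ≥4 h after dosing. Confined ≥168 h; urine and feces collected up to 240 h. Total radioactivity by scintillation counting. Parent in plasma by validated LC-MS/MS. Radio-LC-MS profiling of metabolites. Noncompartmental PK.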

[2] = type: in vivo, human; conditions: for half-life / Cmax: human, plasma; for half-life: oral; for Cmax: po; for dose-normalized AUCinf, geometric LS mean / dose-normalized AUClast, geometric LS mean / dose-normalized Cmax, geometric LS mean: ANOVA
Procedure, shortened: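 Healthy adults of both sexes, 18–60 y, BMI 18–30 kg/m2. Randomized three-period crossover (sequences ABC/BCA/CAB), with a single fasted oral dose and 240 mL water on day 1 of each period and a 10-day washout. Plasma sampled 0.5–144 h postdose and analysed by validated LC-MS/MS. Noncompartmental PK. Mixed-effects ANOVA on dose-normalized ln Cmax/AUC versus the 400 mg reference. Power model: 90% CI of slope against the 80–120% interval.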

rCYP3A4 = rCYP3A4 (Homo sapiens, UniProt P08684); assay: In vitro metabolic enzyme identification, recombinant human CYP incubation; type: in vitro ADME; conditions: 1 μM pexidartinib, NADPH, 37°C, 30 minutes
Chain of rCYP3A4 (P08684 whole entry): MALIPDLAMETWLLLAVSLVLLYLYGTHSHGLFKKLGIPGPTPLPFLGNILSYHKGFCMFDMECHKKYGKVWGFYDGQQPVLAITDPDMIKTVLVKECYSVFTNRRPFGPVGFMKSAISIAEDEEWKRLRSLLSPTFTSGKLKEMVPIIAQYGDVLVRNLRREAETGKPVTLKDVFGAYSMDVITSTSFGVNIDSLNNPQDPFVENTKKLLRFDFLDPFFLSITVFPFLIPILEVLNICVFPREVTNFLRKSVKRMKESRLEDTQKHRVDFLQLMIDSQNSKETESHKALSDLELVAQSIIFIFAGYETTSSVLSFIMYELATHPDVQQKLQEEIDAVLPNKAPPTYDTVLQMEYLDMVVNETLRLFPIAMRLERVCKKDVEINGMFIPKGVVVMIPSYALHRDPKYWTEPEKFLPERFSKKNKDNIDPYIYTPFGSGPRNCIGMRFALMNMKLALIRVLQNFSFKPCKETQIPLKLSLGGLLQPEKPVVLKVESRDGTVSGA
Procedure, shortened: (§1)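 1 μM test compound incubated with a panel of recombinant human CYPs (1A2, 2B6, 2C8, 2C9, 2C19, 2D6, 3A4, 3A5) plus NADPH at 37°C for 30 minutes. Parent loss measured by LC-MS/MS.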

rCYP3A5 = rCYP3A5 (Homo sapiens, UniProt P20815); assay: as above; type: in vitro ADME; conditions: 1 μM pexidartinib, NADPH, 37°C, 30 minutes
Chain of rCYP3A5 (P20815 whole entry): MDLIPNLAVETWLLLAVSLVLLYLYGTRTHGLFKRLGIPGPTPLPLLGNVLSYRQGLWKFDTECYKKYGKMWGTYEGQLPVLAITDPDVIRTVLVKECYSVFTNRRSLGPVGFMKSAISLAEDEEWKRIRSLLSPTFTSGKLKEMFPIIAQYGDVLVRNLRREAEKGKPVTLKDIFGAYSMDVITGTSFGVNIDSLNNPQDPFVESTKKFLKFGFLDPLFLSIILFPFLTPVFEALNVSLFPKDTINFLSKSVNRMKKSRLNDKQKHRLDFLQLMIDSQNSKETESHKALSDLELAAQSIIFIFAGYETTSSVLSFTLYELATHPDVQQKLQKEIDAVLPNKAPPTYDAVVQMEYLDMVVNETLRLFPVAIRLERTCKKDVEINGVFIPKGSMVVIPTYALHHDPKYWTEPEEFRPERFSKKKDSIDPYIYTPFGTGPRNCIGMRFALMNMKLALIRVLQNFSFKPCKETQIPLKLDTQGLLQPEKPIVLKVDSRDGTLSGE
Procedure, shortened: as §1

cytochrome P450 (CYP) 3A = conditions: previous pharmacokinetic analyses ref 4; cited from earlier work
CYP2C9 = conditions: previous pharmacokinetic analyses ref 4; cited from earlier work
[3] = following oral administration; background statement, no reference given; cited from earlier work
[4] = male, human, plasma, po, 400 mg
[5] = single oral [14C]-pexidartinib 400 mg
[6] = single oral [14C]-pexidartinib 400 mg, N = 8, median (range)
[7] = across all three dose levels, 90%CI
[8] = dose-proportionality study, 18 subjects
[9] = pexidartinib 200 mg vs 400 mg (400 mg reference)
[10] = pexidartinib 400 mg vs 600 mg (400 mg reference)

## FC(F)(F)c1ccc(CNc2ccc(Cc3c[nH]c4ncc(Cl)cc34)cn2)cn1 [Pexidartinib]
[1]; after the oral dose, pexidartinib and total radioactivity together
  time of peak pexidartinib and total radioactivity: 1.75 to 2.0 h
[1]; all events, mass balance study
  severity of TEAEs: mild (grade 1)
[1]; inferred from 44% of dose excreted unchanged in feces
  oral bioavailability: moderate
[1]; [4]
  Cmax: 2920 ng/mL
  Tmax: 1.75 h
  half-life: 28.7 h
[1]; male, human, plasma, po, 400 mg, AUClast, pexidartinib in plasma, single oral [14C]-pexidartinib 400 mg, N = 8, mean (CV%)
  AUC(0-t): 60400 ng·h/mL
[1]; mass balance study
  TEAE deemed by the investigator to be related to pexidartinib treatment: Diarrhea
[1]; mass balance study, 8 subjects
  TEAE leading to death, serious adverse event, or discontinuation: No subject
  number of TEAEs: four
[1]; over 240 hours, single oral [14C]-pexidartinib 400 mg
  administered radioactivity recovered in the feces: 64.8%
[1]; over 240 hours, single oral [14C]-pexidartinib 400 mg, listed as [^14C]‐pexidartinib
  administered radioactivity recovered in the urine: 27.4%
[1]; over 240 hours, single oral [14C]-pexidartinib 400 mg, listed as pexidartinib
  administered radioactivity recovered in the urine: > 20%
[1]; plasma, single oral [14C]-pexidartinib 400 mg
  share of total radioactivity in the plasma: 34.9%
[1]; [5]
  Percent of Radioactive Dose, feces: 44%
  AUC0-24 of total plasma radioactivity relative to plasma pexidartinib: approximately 2 fold
  AUClast of total radioactivity in plasma relative to pexidartinib in plasma: 3 fold
  Cmax of total plasma radioactivity relative to plasma pexidartinib: approximately 2 fold
[1]; single oral [14C]-pexidartinib 400 mg, listed as pexidartinib
  Percent of Radioactive Dose, feces: 44.0%
[1]; pooled urine, single oral [14C]-pexidartinib 400 mg
  Percent of Radioactive Dose, urine: no detectable
[1]; [6]
  Tmax, total radioactivity in plasma: 2.0 (1.5, 3.0) h
  Tmax, total radioactivity in whole blood: 2.0 (1.5, 3.0) h
[2]; 200-600 mg, 90%CIs overlapped the 0.80-1.20 acceptance interval
  dose proportionality by power model: inconclusive
[2]; [7]
  slope estimate for AUClast versus dose (power model): 0.85 (90%CI 0.77, 0.92)
  slope estimate for Cmax versus dose (power model): 0.83 (90%CI 0.74, 0.91) and 0.83 (90%CI, 0.74, 0.91)
[2]; all TEAEs, dose-proportionality study
  severity of TEAEs: grade 1
[2]; [8]
  TEAE leading to death, serious adverse event, or discontinuation: No subject
  subjects who experienced TEAEs: four
[2]
  half-life: 24.8 to 26.7 h
[2]; 600 mg
  half-life: 24.8 h
  Cmax: 6030 ng/mL
[2]; 200 mg
  Cmax: 2490 ng/mL
[2]; 400 mg
  Cmax: 4660 ng/mL
[2]; [9]
  dose-normalized AUCinf, geometric LS mean ratio (90%CI): 101.3 (93.5, 109.7) %
  dose-normalized AUClast, geometric LS mean ratio (90%CI): 101.3 (93.5, 109.8) %
  dose-normalized Cmax, geometric LS mean ratio (90%CI): 105.9 (96.8, 115.8) %
[2]; pexidartinib 200 mg, n = 18
  dose-normalized AUCinf, geometric LS mean: 209.4 ng·h/mL/mg
  dose-normalized AUClast, geometric LS mean: 204.1 ng·h/mL/mg
  dose-normalized Cmax, geometric LS mean: 11.7 ng/mL • mg
[2]; pexidartinib 200 mg, n = 18, mean (SD)
  t1/2, pexidartinib in plasma: 25.5 (5.2) h
[2]; [10]
  dose-normalized AUCinf, geometric LS mean ratio (90%CI): 83.7 (77.3, 90.7) %
  dose-normalized AUClast, geometric LS mean ratio (90%CI): 84.1 (77.6, 91.2) %
  dose-normalized Cmax, geometric LS mean ratio (90%CI): 86.3 (79.0, 94.4) %
[2]; pexidartinib 400 mg, n = 18
  dose-normalized AUCinf, geometric LS mean: 206.8 ng·h/mL/mg
  dose-normalized AUClast, geometric LS mean: 201.4 ng·h/mL/mg
  dose-normalized Cmax, geometric LS mean: 11.0 ng/mL • mg
[2]; pexidartinib 600 mg, n = 18
  dose-normalized AUCinf, geometric LS mean: 173.2 ng·h/mL/mg
  dose-normalized AUClast, geometric LS mean: 169.4 ng·h/mL/mg
  dose-normalized Cmax, geometric LS mean: 9.5 ng/mL • mg
rCYP3A4
  substrate loss: 100 % loss
rCYP3A5
  substrate loss: 100 % loss
Cytochrome P450 (CYP) 3A
  effect on CYP3A: moderate inducer
CYP2C9
  effect on CYP2C9: weak inhibitor
[3]
  time of maximum plasma concentrations: approximately 2.5 hours
